{
  "source": "paper PMC9091492",
  "about": "(RSC Advances, 2018)",
  "format_in_all_cases": "cell-based",
  "key": {"[1]": {"assay": "MTT cytotoxic assay, A549", "settings": "human, A549 cells", "how_it_was_run": "(§1)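 Cells grown in RPMI-1640 with 10% fetal bovine serum, 5% CO2, 37 °C. Seeded at 5 × 10^4 cells per mL, 24 h to form a monolayer, then medium replaced with fresh medium plus test compound at 50, 25, 12.5, 6.25, 3.125, 1.5625 μg mL−1. After 3 days, MTT 4 h, formazan in DMSO, OD 570 nm. Inhibition rate from OD versus control, IC50 calculated; three individual experiments, mean ± SD; adriamycin positive control.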"}, "[2]": {"assay": "MTT cytotoxic assay, HeLa", "settings": "human, HeLa cells", "how_it_was_run": "as §1"}, "[3]": {"assay": "MTT cytotoxic assay, HepG2", "settings": "human, HepG2 cells", "how_it_was_run": "as §1"}},
  "data": [
    {"smiles": "COc1cccc2c1C(=O)c1c(O)c3c(c(O)c1C2=O)C[C@@](O)(C(=O)CO)C[C@@H]3O[C@H]1C[C@H](N)[C@H](O)[C@H](C)O1", "note": "[Adriamycin, adriamycin]", "values": [
      {"measurement": "IC50 at 3 days", "setting": "[1]", "result": "680 ± 60", "unit": "nM"},
      {"measurement": "IC50 at 3 days", "setting": "[2]", "result": "480 ± 70", "unit": "nM"},
      {"measurement": "IC50 at 3 days", "setting": "[3]", "result": "1250 ± 40", "unit": "nM"}
    ]}
  ]
}
